From ChEMBL document CHEMBL4020842, “Discovery of N1-(4-((7-Cyclopentyl-6-(dimethylcarbamoyl)-7 H-pyrrolo[2,3- d]pyrimidin-2-yl)amino)phenyl)- N8-hydroxyoctanediamide as a Novel Inhibitor Targeting Cyclin-dependent Kinase 4/9 (CDK4/9) and Histone Deacetlyase1 (HDAC1) against Malignant Cancer” (J Med Chem, 2018)
Calls of active or inactive are those of the source. The calls are words filed in the database; no cut-off is given here.

Key:
[1] = Aqueous solubility in water at 1 mg using acid formulation sonicated for 24 hrs and incubated under unstirred condition for 24 hrs by HPLC method; type: physicochemical
[2] = Cmax in Sprague-Dawley rat at 20 mg/kg, ip administered as single dose by HPLC analysis; type: ADME, organism-based; set-up: dose 20 mg/kg, route intraperitoneal; conditions: in vivo
MDA-MB-231 = assay: Induction of apoptosis in human MDA-MB-231 cells assessed as late apoptotic cells at 10 uM after 48 hrs by annexin V-FITC/propidium iodide staining based flow cytometry (reference value: 1.53%); type: functional
T47D [3] = assay: Downregulation of Cyclin-D1 protein expression in human T47D cells after 48 hrs by Western blot method; type: functional, cell-based
Method in brief: (§1)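 Treated cells were lysed and CDK4 and cyclin D1 protein levels were assessed by Western blot.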

[4] = Lipophilicity, log P of the compound by HPLC based shake flask method; type: physicochemical
4T1 [5] = assay: Antitumor activity against mouse Fluc-labeled 4T1 cells implanted in Balb/c mouse assessed as reduction in tumor weight at 90 mg/kg, ip administered daily for 18 days measured after 8 to 25 days; type: functional, organism-based
Method in brief: (§2)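 Luciferase (Fluc) reporter introduced into 4T1 cells by lentiviral transduction. Cells implanted orthotopically into mammary fat pads of female BALB/c mice aged 6–8 weeks. Once tumours averaged 100 mm3, dosing was daily by IP injection. Bioluminescence imaging was done at days 8 and 25 to reflect viable tumour cell number. Tumour weight was recorded at study end.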

T47D [6] = assay: Induction of apoptosis in human T47D cells assessed as early apoptotic cells at 1 uM after 48 hrs by annexin V-FITC/propidium iodide staining based flow cytometry (reference value: 7.7%); type: functional
Mus musculus = assay: Downregulation of Bcl2 level in tumor of Balb/c mouse implanted with mouse Fluc-labeled 4T1 cells at 90 to 130 mg/kg, […] daily for 18 days by immunohistochemical analysis; type: functional, organism-based
4T1 [7] = assay: Antitumor activity against mouse Fluc-labeled 4T1 cells implanted in Balb/c mouse assessed as reduction in tumor weight at 130 mg/kg, ip administered daily for 18 days measured after 8 to 25 days; type: functional, organism-based; method in brief: as §2
NCI-H460 [8] = assay: Induction of apoptosis in human NCI-H460 cells after 48 hrs by annexin V-FITC/propidium iodide staining based flow cytometry; type: functional, cell-based
[9] = biological target: CDK3/Cyclin E (Homo sapiens) (UniProt P24864+Q00526); assay: Inhibition of recombinant human full length C-terminal 6His-tagged CDK3/N-terminal GST-tagged Cyclin-E co-expressed in baculovirus infected sf21 cells at 1 uM relative to control
Hep 3B2 [10] = assay: Induction of apoptosis in human Hep3B cells assessed as necrotic cells at 5 uM after 48 hrs by annexin V-FITC/propidium iodide staining based flow cytometry (reference value: 4.97%); type: functional
NCI-H460 [11] = assay: Downregulation of CDK4 protein expression in human NCI-H460 cells after 48 hrs by Western blot method; type: functional, cell-based; method in brief: as §1
HepG2 [12] = assay: Induction of apoptosis in human HepG2 cells assessed as early apoptotic cells at 5 uM after 48 hrs by annexin V-FITC/propidium iodide staining based flow cytometry (reference value: 0.3%); type: functional
T47D [13] = assay: Downregulation of CDK4 protein expression in human T47D cells after 48 hrs by Western blot method; type: functional, cell-based; method in brief: as §1
HepG2 [14] = assay: Induction of apoptosis in human HepG2 cells assessed as live cells at 5 uM after 48 hrs by annexin V-FITC/propidium iodide staining based flow cytometry (reference value: 96.7%); type: functional
[15] = AUC (0 to infinity) in Sprague-Dawley rat at 20 mg/kg, po administered as single dose by HPLC analysis; type: ADME, organism-based; set-up: dose 20 mg/kg, time infinity, route oral; conditions: in vivo
T47D [16] = assay: Cell cycle arrest in human T47D cells assessed as accumulation at G2 phase at 2.5 to 10 uM after 24 hrs by propidium iodide staining based flow cytometry; type: functional
Method in brief: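 Cells were exposed for 24 h to a range of concentrations (625 nM, 2.5 and 10 µM), with DMSO vehicle as control. They were then stained with propidium iodide and analysed by flow cytometry to obtain the percentages of cells in G0/G1, S and G2 phases.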

[17] = Apparent volume of distribution at steady state in Sprague-Dawley rat at 20 mg/kg, iv administered as single dose by HPLC analysis; type: ADME, organism-based; conditions: in vivo, read-out: Vdss(app)
CDK4/Cyclin D3 = CDK4/Cyclin D3 (Homo sapiens, UniProt P11802); assay: Inhibition of recombinant human full length N-terminal GST-tagged CDK4/Cyclin-D3 co-expressed in baculovirus infected sf21 cells using Rb substrate in presence of [gamma33P]ATP after 10 mins by scintillation counting method
[18] = biological target: CDK4/Cyclin D3 (Homo sapiens) (UniProt P11802+P30281); assay: Inhibition of recombinant human full length N-terminal GST-tagged CDK4/Cyclin-D3 co-expressed in baculovirus infected sf21 cells at 1 uM using Rb substrate in presence of [gamma33P]ATP after 10 mins by scintillation counting method relative to control
[19] = MRT (0 to infinity) in Sprague-Dawley rat at 20 mg/kg, po administered as single dose by HPLC analysis; type: ADME, organism-based; conditions: in vivo
A549 [20] = assay: Inhibition of CDK4 protein expression in human A549 cells at 0.1 to 1 uM after 24 hrs by immunofluorescence assay; type: functional, cell-based
Method in brief: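 Cells treated 24 h with test compound or vehicle. For the CDK4 read-out the compound was used at 100 nM, and for acetyl-histone H3 at 1 µM. CDK4 and acetyl-histone H3 were then detected by immunofluorescence staining and compared with vehicle-treated cells.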

[21] = Half life in Sprague-Dawley rat at 20 mg/kg, po administered as single dose by HPLC analysis; type: ADME, organism-based; conditions: in vivo
Aurora-C/INCENP = Aurora-C/INCENP (Homo sapiens, UniProt Q9NQS7+Q9UQB9); assay: Inhibition of recombinant human N-terminal His6-tagged Aurora-C (35-end residues)/N-terminal GST-tagged INCENP (821-end residues) expressed in baculovirus infected sf21 cells using AKRRRLSSLRA substrate in presence of [gamma33P]ATP after 10 mins by scintillation counting method
[22] = Lipophilicity, log D of the compound at pH 7.4 by HPLC based shake flask method; type: physicochemical; conditions: buffer
CDK4/CDK9 (Homo sapiens) [23] = biological target: T1, CDK4/CDK9 (Homo sapiens) (UniProt P11802+P50750); assay: Inhibition of CDK4/CDK9 in human NCI-H460 cells assessed as reduction in Rb phosphorylation at Ser807/811 residues at 1 uM after 48 hrs by Western blot method; type: cell-based
CDK4/CDK9 (Homo sapiens) [24] = biological target: T1, CDK4/CDK9 (Homo sapiens); assay: Inhibition of CDK4/CDK9 in human T47D cells assessed as reduction in Rb phosphorylation at Ser807/811 residues at 1 uM after 48 hrs by Western blot method; type: cell-based
A549 [25] = assay: Induction of apoptosis in human A549 cells assessed as necrotic cells at 5 uM after 48 hrs by annexin V-FITC/propidium iodide staining based flow cytometry (reference value: […]%); type: functional
Histone deacetylase 1 = Histone deacetylase 1 (Homo sapiens, UniProt Q13547); assay: Inhibition of HDAC1 in human Hep3B cells assessed as increase in p53 phosphorylation at Ser15 residue at 1 to 5 uM after 48 hrs by Western blot method; type: cell-based
Hep 3B2 [26] = assay: Induction of apoptosis in human Hep3B cells assessed as necrotic cells at 1 uM after 48 hrs by annexin V-FITC/propidium iodide staining based flow cytometry (reference value: 4.97%); type: functional

T1 sequence (P11802 whole entry, looked up): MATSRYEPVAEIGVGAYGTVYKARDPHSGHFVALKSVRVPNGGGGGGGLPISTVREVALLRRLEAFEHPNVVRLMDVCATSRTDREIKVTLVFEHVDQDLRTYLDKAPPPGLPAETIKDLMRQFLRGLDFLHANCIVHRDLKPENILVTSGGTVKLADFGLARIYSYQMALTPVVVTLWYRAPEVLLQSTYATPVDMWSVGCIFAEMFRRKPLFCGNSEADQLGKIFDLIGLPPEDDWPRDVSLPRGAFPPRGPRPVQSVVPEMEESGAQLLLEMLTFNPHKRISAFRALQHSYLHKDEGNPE
T1 sequence (P50750 whole entry, looked up): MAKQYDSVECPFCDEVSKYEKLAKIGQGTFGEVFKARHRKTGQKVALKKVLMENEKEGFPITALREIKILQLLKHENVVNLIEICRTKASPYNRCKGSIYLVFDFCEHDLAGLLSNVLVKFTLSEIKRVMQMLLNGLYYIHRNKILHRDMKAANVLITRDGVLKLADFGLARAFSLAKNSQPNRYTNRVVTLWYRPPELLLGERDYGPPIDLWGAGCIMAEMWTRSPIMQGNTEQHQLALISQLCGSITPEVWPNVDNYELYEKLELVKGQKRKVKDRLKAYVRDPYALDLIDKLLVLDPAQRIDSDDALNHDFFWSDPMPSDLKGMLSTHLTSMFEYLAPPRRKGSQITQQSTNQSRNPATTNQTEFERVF
Sequence of CDK4/Cyclin D3 (P11802 whole entry): as the sequence (P11802 whole entry, looked up) above
Sequence of CDK4/Cyclin D3 (P30281 whole entry, further chain): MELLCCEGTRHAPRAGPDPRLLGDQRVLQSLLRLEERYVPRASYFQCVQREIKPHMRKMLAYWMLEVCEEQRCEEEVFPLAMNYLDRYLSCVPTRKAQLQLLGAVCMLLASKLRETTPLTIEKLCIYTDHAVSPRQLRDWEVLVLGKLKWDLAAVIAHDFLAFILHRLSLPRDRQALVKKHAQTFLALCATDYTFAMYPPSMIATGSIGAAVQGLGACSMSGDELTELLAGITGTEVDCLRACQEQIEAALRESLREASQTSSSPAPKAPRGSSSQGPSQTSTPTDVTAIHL
Sequence of Aurora-C/INCENP (Q9UQB9 whole entry): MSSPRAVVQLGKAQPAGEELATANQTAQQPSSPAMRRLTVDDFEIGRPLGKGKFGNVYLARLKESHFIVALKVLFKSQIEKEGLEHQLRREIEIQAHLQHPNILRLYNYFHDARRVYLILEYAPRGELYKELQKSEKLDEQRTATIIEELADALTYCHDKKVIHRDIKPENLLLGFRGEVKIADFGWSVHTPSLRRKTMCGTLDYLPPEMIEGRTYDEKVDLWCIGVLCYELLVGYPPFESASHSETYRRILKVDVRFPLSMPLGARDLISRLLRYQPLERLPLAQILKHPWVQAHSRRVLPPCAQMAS
Sequence of Aurora-C/INCENP (Q9NQS7 whole entry): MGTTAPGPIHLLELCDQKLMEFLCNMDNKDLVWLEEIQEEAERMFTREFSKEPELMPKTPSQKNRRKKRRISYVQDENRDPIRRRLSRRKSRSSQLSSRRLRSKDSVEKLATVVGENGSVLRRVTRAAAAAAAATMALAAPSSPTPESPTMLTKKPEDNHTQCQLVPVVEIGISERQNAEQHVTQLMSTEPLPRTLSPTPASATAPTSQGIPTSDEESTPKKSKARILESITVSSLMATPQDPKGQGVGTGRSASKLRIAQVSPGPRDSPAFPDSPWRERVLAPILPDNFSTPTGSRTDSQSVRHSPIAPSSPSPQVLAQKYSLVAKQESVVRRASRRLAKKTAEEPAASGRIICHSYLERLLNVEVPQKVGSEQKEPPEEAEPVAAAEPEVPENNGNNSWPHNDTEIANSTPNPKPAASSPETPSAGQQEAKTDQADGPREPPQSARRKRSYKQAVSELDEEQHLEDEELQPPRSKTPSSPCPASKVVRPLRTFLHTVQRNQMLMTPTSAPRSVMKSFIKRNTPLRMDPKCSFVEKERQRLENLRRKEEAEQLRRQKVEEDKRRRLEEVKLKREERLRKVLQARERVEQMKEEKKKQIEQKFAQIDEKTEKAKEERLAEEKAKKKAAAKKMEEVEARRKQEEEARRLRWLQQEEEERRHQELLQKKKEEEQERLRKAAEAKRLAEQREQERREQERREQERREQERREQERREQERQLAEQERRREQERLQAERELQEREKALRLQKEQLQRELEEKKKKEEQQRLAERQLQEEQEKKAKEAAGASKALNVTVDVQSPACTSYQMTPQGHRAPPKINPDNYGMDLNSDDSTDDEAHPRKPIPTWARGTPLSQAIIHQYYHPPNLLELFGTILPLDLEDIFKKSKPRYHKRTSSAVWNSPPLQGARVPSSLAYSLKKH
Sequence of Histone deacetylase 1 (Q13547 whole entry): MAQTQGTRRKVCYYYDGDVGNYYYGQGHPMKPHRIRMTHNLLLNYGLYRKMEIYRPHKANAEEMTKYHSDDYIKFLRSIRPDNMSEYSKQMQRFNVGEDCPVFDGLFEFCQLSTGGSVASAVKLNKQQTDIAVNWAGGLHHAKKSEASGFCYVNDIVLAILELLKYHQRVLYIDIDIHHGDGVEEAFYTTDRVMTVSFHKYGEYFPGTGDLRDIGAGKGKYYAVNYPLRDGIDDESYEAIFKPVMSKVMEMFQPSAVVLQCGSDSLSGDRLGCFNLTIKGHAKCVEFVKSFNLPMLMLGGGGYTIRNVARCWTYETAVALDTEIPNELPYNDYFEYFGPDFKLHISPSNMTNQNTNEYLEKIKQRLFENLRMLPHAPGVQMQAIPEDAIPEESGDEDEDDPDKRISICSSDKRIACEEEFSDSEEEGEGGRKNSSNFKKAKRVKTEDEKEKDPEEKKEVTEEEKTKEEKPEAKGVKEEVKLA
Sequence of CDK3/Cyclin E (Homo sapiens) (P24864 whole entry, looked up): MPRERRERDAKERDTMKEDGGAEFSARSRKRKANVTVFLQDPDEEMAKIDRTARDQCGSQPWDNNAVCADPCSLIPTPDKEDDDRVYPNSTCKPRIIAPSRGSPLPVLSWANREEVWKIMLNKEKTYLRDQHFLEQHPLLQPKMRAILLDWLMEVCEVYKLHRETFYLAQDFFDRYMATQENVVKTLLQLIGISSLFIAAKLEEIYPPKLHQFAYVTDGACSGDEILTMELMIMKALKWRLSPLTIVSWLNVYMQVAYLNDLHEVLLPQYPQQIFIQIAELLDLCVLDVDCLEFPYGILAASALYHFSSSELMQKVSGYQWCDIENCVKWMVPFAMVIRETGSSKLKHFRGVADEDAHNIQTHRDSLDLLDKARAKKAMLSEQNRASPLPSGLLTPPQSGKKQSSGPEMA
Sequence of CDK3/Cyclin E (Homo sapiens) (Q00526 whole entry, looked up): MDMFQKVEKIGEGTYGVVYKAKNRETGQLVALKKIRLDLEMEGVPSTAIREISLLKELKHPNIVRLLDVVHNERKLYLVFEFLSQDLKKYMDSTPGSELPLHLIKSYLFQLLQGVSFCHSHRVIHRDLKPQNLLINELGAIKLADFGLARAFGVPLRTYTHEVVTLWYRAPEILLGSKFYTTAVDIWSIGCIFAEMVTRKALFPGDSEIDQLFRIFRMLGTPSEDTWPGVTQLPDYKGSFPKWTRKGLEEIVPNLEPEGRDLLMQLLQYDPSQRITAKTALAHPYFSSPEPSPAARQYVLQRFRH

solubility [1]: Insoluble | Cmax [2]: 360 ng/mL | logP [4]: 2.62 | inhibition [9]: 68% | AUC(0-inf) [15]: 1130 ng·h/mL | Vd [17]: 49 L/kg | IC50 (CDK4/Cyclin D3): 8.8 nM | inhibition [18]: 101% | MRT inf [19]: 20.3 h | half-life [21]: 14.9 h | IC50 (Aurora-C/INCENP): 22 nM | logD [22]: 2.02 | inhibition (CDK4/CDK9 (Homo sapiens) [23]): Active | inhibition (CDK4/CDK9 (Homo sapiens) [24]): Active | inhibition (Histone deacetylase 1): Active
Compound: CN(C)C(=O)c1cc2cnc(Nc3ccc(NC(=O)CCCCCCC(=O)NO)cc3)nc2n1C1CCCC1
Activity (MDA-MB-231): 6.59% | Activity (T47D [3]): Dose-dependent effect | Activity (4T1 [5]): Active | Activity (T47D [6]): 4.5% | Activity (Mus musculus): Active | Activity (4T1 [7]): Active | Activity (NCI-H460 [8]): Dose-dependent effect | Activity (Hep 3B2 [10]): 2.08% | Activity (NCI-H460 [11]): Dose-dependent effect | Activity (HepG2 [12]): 7.31% | Activity (T47D [13]): Dose-dependent effect | Activity (HepG2 [14]): 76.4% | Activity (T47D [16]): Active | inhibition (A549 [20]): Active | Activity (A549 [25]): 4.16% | Activity (Hep 3B2 [26]): 3.3%
